Reference: ChEMBL document CHEMBL1151196, “Chemical constituents from the mangrove plant, Aegiceras corniculatum” (J Nat Prod, 2004)
In brackets after ≈: the same amount, converted by molar mass.

Experiments:
Type in all cases: functional, cell-based
HL-60 = assay: Cytotoxicity against human HL60 cells after 48 hrs by MTT assay; details: HL-60, 48 h
Summary of the method: (§1)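 Cells kept in RPMI-1640 with 10% FBS, penicillin and streptomycin, at 37 °C under 5% CO2. Seeded at 2000/mL and grown 24 h, then given serial dilutions (100 to 1 μg/mL; DMSO stock diluted in medium). Vehicle control was 0.1% DMSO. After 48 h, MTT added for 4 h. Formazan dissolved in acid-isopropanol and read at 570 nm. Run in triplicate.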

U-937 = assay: Cytotoxicity against human U937 cells after 48 hrs by MTT assay; details: U-937, 48 h; summary of the method: as §1
Bel-7402 = assay: Cytotoxicity against human Bel7402 cells after 48 hrs by MTT assay; details: Bel-7402, 48 h; summary of the method: as §1
HeLa = assay: Cytotoxicity against human HeLa cells after 48 hrs by MTT assay; summary of the method: as §1

Compound | IC50 (HL-60) | IC50 (U-937) | IC50 (Bel-7402) | IC50 (HeLa)
CCCCCCCCCCCC1=C(O)/C(=C2\C(=O)Oc3c2cc(OC)c(O)c3CCCCCCCCCCC)OC1=O | > 100 µg/mL | > 100 µg/mL | > 100 µg/mL | > 100 µg/mL
CCCCCCCCCCCC1=C(O)C(=O)c2c(CCCCCCCCCCC)cc(O)cc2C1=O | > 100 µg/mL | > 100 µg/mL | > 100 µg/mL | > 100 µg/mL
CCCCCCCCCc1cc(O)cc(O)c1OC | > 100 µg/mL | > 100 µg/mL | > 100 µg/mL | > 100 µg/mL
CCCCCCCCCCCC1=C(O)C(=O)C=C(OCC)C1=O | 2.5 µg/mL (≈ 7.75 µM) | 1.3 µg/mL (≈ 4.03 µM) | 2.7 µg/mL (≈ 8.37 µM) | 3.9 µg/mL (≈ 12.1 µM)
CCCCCCCCCCCC1=C(OC(C)=O)C(=O)C=C(OC)C1=O | > 100 µg/mL | > 100 µg/mL | > 100 µg/mL | > 100 µg/mL
CCCCCCCCCCCC1=CC(=O)C=C(OC)C1=O | > 100 µg/mL | > 100 µg/mL | > 100 µg/mL | > 100 µg/mL
CCCCCCCCCCCC1=C(O)C(=O)c2c(oc3c(CCCCCCCCCCC)c(O)c(OC)cc23)C1=O | > 100 µg/mL | > 100 µg/mL | > 100 µg/mL | > 100 µg/mL
CCCCCCCCCCCC1=C(O)C(=O)c2c(oc3cc(OC)c(O)c(CCCCCCCCCCC)c23)C1=O | > 100 µg/mL | > 100 µg/mL | > 100 µg/mL | > 100 µg/mL
CCCCCCCCCCCC1=C(O)C(=O)C=C(OC)C1=O [5-O-METHYLEMBELIN] | 3 µg/mL (≈ 9.73 µM) | 1.5 µg/mL (≈ 4.86 µM) | 3.6 µg/mL (≈ 11.7 µM) | 9 µg/mL (≈ 29.2 µM)
COc1cc2c(c(OC)c1OC)-c1ccc(OC)c(=O)cc1[C@@H](NC(C)=O)CC2 [COLCHICINE] |  | 0.1 µg/mL (≈ 0.25 µM) | 0.4 µg/mL (≈ 1 µM) | 
